Experimental data from different studies.
Lines come from different studies, so protocols differ.
Target: Serine/threonine-protein kinase Nek3 (NEK3, Homo sapiens, UniProt P51956)
One construct used (P51956 1-506): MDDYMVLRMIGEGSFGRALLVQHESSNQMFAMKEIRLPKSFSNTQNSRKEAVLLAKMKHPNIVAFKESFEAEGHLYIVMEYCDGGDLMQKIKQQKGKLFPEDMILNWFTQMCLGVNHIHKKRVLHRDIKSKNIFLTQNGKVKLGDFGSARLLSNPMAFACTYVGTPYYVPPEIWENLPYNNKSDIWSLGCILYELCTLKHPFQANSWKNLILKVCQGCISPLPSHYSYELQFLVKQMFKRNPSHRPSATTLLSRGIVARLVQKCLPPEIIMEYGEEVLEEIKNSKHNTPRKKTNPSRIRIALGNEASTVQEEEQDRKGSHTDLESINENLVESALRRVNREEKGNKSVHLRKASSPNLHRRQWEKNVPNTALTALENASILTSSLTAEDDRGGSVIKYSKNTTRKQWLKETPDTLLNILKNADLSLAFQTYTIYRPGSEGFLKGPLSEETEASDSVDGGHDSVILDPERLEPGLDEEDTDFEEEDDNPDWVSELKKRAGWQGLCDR

C1=C/COCc2cc(ccc2OCCN2CCCC2)Nc2nccc(n2)-c2cccc(c2)COC/1
remaining binding (binding; 0.1 µM): 82%

C=CC(=O)N1CCC[C@@H](n2nc(-c3ccc(Oc4ccccc4)cc3)c3c(N)ncnc32)C1
inhibition (enzyme activity, inhibitor; 1 µM): 5%

CCCCC(=O)Nc1ccc(-c2ccc3ncn(CCC)c(=O)c3c2)cn1
remaining binding (binding, competition with immobilised ligand; 0.5 µM): 87%

CC(C)S(=O)(=O)c1ccc2nccc(Nc3ccc4sc(C5CCCC5)nc4c3)c2c1
activity vs control (enzyme activity, inhibitor; 1 µM): 111%

CN1CCN(C(=O)c2ccc(NC(=O)Nc3ccc(N(C)c4ccnc(Nc5ccc(CS(C)(=O)=O)cc5)n4)cc3)cc2)CC1
remaining binding (binding; 1 µM): 66%

C=CC(=O)N1CCC([C@@H]2CCNc3c(C(N)=O)c(-c4ccc(Oc5ccccc5)cc4)nn32)CC1
inhibition (enzyme activity, inhibitor; 1 µM): 44%

Cc1ccc(NC(=O)c2ccnc(C(F)(F)F)c2)cc1-c1cc(OCCO)nc(N2CCOCC2)c1
remaining binding (binding; 1 µM): 95%

Cc1cc(O)c(-c2ccc([C@@H](C)CN(C)C)cc2)c2c1[nH]c(=O)c1sccc12
inhibition (enzyme activity, inhibitor; 0.1 µM): -5.15%
